# Paper PMC3130141 (Archives of Drug Information, 2011)
# Experiments:
# Format in all cases: in vivo, human
# [1] = test system: Japanese patients with advanced solid tumors; test: Efficacy: overall best response by RECIST version 1.0
# Procedure, shortened: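 Investigator-assessed overall best response by RECIST v1.0, with baseline imaging within 28 days before first dose. Re-imaging was on day 29 of cycles 1 and 2 and of subsequent odd-numbered cycles. […] Dosing was a 1-h iv infusion on days 1, 8 and 15 of 28-day cycles (10–25 mg cohorts). Results were summarized descriptively by dose group.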
# [2] = Plasma pharmacokinetics, non-compartmental analysis; details: for clearance / AUC(0-inf) / AUC(0-t) / Cmax / MRT / Vd / concentration at 24 h / half-life: human, plasma
# Procedure, shortened: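 Plasma was sampled pre- and post-dose daily on days 1–8 of cycle 1 and on day 1 of cycle 2, after a 1-h iv infusion. Analysis was non-compartmental: Cmax by inspection; λz by log-linear terminal regression; AUC0–24h by linear trapezoidal rule, extrapolated to infinity via λz; CL as dose/AUC. Values are geometric mean (CV%) per cohort.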
# [3] = test system: Japanese patients with advanced solid tumors; test: Laboratory assessments; details: for Blood sodium decreased, patients with grade ≥3 abnormal laboratory finding: cut-off <130 mmol/L; for Lymphocyte count decreased, patients with grade ≥3 abnormal laboratory finding / Lymphopenia, patients with grade ≥3 abnormal laboratory finding: cut-off <0.5 × 10^9/L; for Neutropenia, patients with grade ≥3 abnormal laboratory finding: cut-off <1.0 × 10^9/L; for Leukopenia, patients with grade ≥3 abnormal laboratory finding: cut-off <2.0 × 10^9/L; for Hemoglobin decreased, patients with grade ≥3 abnormal laboratory finding: cut-off <8.0 g/dL; for Thrombocytopenia, patients with grade ≥3 abnormal laboratory finding: cut-off <50.0 × 10^9/L; for Weight decreased, patients with grade ≥3 abnormal vital sign: cut-off ≥20% from baseline
structure (smiles),measurement,setting,value
Cc1ccc(C(=O)N(CCCN)C(c2nc3snc(C)c3c(=O)n2Cc2ccccc2)C(C)C)cc1 (stereo not drawn) [AZD4877],Patients with complete or partial response,[1]; all doses,No patients
same,Patients with stable disease ≥8 weeks,[1]; all doses,five of 16
same,Overall best response (RECIST),"[1]; all doses, stable disease defined as ≥8 weeks",stable disease
same,Duration of stable disease,"[1]; patient with thymus cancer, 20 mg cohort",≥ 12 weeks
same,Dose proportionality of exposure,[2]; 10-25 mg,not fully dose proportional
same,clearance,"[2]; intravenous, 25 mg",325 to 373 mL/min
same,AUC(0-inf),"[2]; iv, 10 mg",447 ng·h/mL
same,AUC(0-t),"[2]; iv, 10 mg",234 ng·h/mL
same,Cmax,"[2]; iv, 10 mg",63.4 ng/mL
same,MRT,"[2]; iv, 10 mg",34.2 h
same,Vd,"[2]; iv, 10 mg",766 L
same,clearance,"[2]; iv, 10 mg",373 mL/min
same,concentration at 24 h,"[2]; iv, 10 mg",4.9 ng/mL
same,half-life,"[2]; iv, 10 mg",28.7 h
same,AUC(0-inf),"[2]; iv, 15 mg",671 ng·h/mL
same,AUC(0-t),"[2]; iv, 15 mg",424 ng·h/mL
same,Cmax,"[2]; iv, 15 mg",99.7 ng/mL
same,MRT,"[2]; iv, 15 mg",22.9 h
same,Vd,"[2]; iv, 15 mg",512 L
same,clearance,"[2]; iv, 15 mg",372 mL/min
same,concentration at 24 h,"[2]; iv, 15 mg",7.8 ng/mL
same,half-life,"[2]; iv, 15 mg",20.3 h
same,AUC(0-inf),"[2]; iv, 20 mg",1430 ng·h/mL
same,AUC(0-t),"[2]; iv, 20 mg",882 ng·h/mL
same,Cmax,"[2]; iv, 20 mg",218 ng/mL
same,MRT,"[2]; iv, 20 mg",22.4 h
same,Vd,"[2]; iv, 20 mg",314 L
same,clearance,"[2]; iv, 20 mg",233 mL/min
same,concentration at 24 h,"[2]; iv, 20 mg",14.9 ng/mL
same,half-life,"[2]; iv, 20 mg",21.3 h
same,AUC(0-inf),"[2]; iv, 25 mg",1280 ng·h/mL
same,AUC(0-t),"[2]; iv, 25 mg",838 ng·h/mL
same,Cmax,"[2]; iv, 25 mg",224 ng/mL
same,MRT,"[2]; iv, 25 mg",22.2 h
same,Vd,"[2]; iv, 25 mg",432 L
same,clearance,"[2]; iv, 25 mg",325 mL/min
same,concentration at 24 h,"[2]; iv, 25 mg",13.6 ng/mL
same,half-life,"[2]; iv, 25 mg",21.1 h
same,"Any grade ≥3 finding/vital sign, patients with grade ≥3 abnormal laboratory findings/vital signs",[3]; 10 mg (N = 3),1 (33) N (%)
same,"Blood sodium decreased, patients with grade ≥3 abnormal laboratory finding",[3]; 10 mg (N = 3),0 N (%)
same,"Lymphocyte count decreased, patients with grade ≥3 abnormal laboratory finding",[3]; 10 mg (N = 3),0 N (%)
same,"Lymphopenia, patients with grade ≥3 abnormal laboratory finding",[3]; 10 mg (N = 3),0 N (%)
same,"Neutropenia, patients with grade ≥3 abnormal laboratory finding",[3]; 10 mg (N = 3),1 (33) N (%)
same,"Leukopenia, patients with grade ≥3 abnormal laboratory finding",[3]; 10 mg (N = 3),0 N (%)
same,"Hemoglobin decreased, patients with grade ≥3 abnormal laboratory finding",[3]; 10 mg (N = 3),0 N (%)
same,"Thrombocytopenia, patients with grade ≥3 abnormal laboratory finding",[3]; 10 mg (N = 3),0 N (%)
same,"Weight decreased, patients with grade ≥3 abnormal vital sign",[3]; 10 mg (N = 3),0 N (%)
same,"Any grade ≥3 finding/vital sign, patients with grade ≥3 abnormal laboratory findings/vital signs",[3]; 15 mg (N = 3),1 (33) N (%)
same,"Blood sodium decreased, patients with grade ≥3 abnormal laboratory finding",[3]; 15 mg (N = 3),0 N (%)
same,"Lymphocyte count decreased, patients with grade ≥3 abnormal laboratory finding",[3]; 15 mg (N = 3),0 N (%)
same,"Lymphopenia, patients with grade ≥3 abnormal laboratory finding",[3]; 15 mg (N = 3),0 N (%)
same,"Neutropenia, patients with grade ≥3 abnormal laboratory finding",[3]; 15 mg (N = 3),1 (33) N (%)
same,"Leukopenia, patients with grade ≥3 abnormal laboratory finding",[3]; 15 mg (N = 3),0 N (%)
same,"Hemoglobin decreased, patients with grade ≥3 abnormal laboratory finding",[3]; 15 mg (N = 3),0 N (%)
same,"Thrombocytopenia, patients with grade ≥3 abnormal laboratory finding",[3]; 15 mg (N = 3),0 N (%)
same,"Weight decreased, patients with grade ≥3 abnormal vital sign",[3]; 15 mg (N = 3),0 N (%)
same,"Any grade ≥3 finding/vital sign, patients with grade ≥3 abnormal laboratory findings/vital signs",[3]; 20 mg (N = 6),4 (67) N (%)
same,"Blood sodium decreased, patients with grade ≥3 abnormal laboratory finding",[3]; 20 mg (N = 6),1 (17) N (%)
same,"Lymphocyte count decreased, patients with grade ≥3 abnormal laboratory finding",[3]; 20 mg (N = 6),0 N (%)
same,"Lymphopenia, patients with grade ≥3 abnormal laboratory finding",[3]; 20 mg (N = 6),0 N (%)
same,"Neutropenia, patients with grade ≥3 abnormal laboratory finding",[3]; 20 mg (N = 6),3 (50) N (%)
same,"Leukopenia, patients with grade ≥3 abnormal laboratory finding",[3]; 20 mg (N = 6),3 (50) N (%)
same,"Hemoglobin decreased, patients with grade ≥3 abnormal laboratory finding",[3]; 20 mg (N = 6),0 N (%)
same,"Thrombocytopenia, patients with grade ≥3 abnormal laboratory finding",[3]; 20 mg (N = 6),0 N (%)
same,"Weight decreased, patients with grade ≥3 abnormal vital sign",[3]; 20 mg (N = 6),1 (17) N (%)
same,"Any grade ≥3 finding/vital sign, patients with grade ≥3 abnormal laboratory findings/vital signs",[3]; 25 mg (N = 6),6 (100) N (%)
same,"Blood sodium decreased, patients with grade ≥3 abnormal laboratory finding",[3]; 25 mg (N = 6),0 N (%)
same,"Lymphocyte count decreased, patients with grade ≥3 abnormal laboratory finding",[3]; 25 mg (N = 6),1 (17) N (%)
same,"Lymphopenia, patients with grade ≥3 abnormal laboratory finding",[3]; 25 mg (N = 6),1 (17) N (%)
